Laboratory results from ChEMBL document CHEMBL4602726, “Discovery of the First Vitamin K Analogue as a Potential Treatment of Pharmacoresistant Seizures” (J Med Chem, 2020).

Legend:
[1] = Toxicity in mouse HT22 cells assessed as inhibition of cell viability at 50 uM incubated for 48 hrs by Cell-titer-Blue dye based fluorescence spectrophotometry relative to control; set-up: species or system HT-22; settings: read-out: Activity
Procedure, shortened: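 HT-22 cells in DMEM high glucose with 10% FBS, 2000 per well. Serially diluted compound added after 12 h, incubated 48 h. […] Background subtracted, normalized to control wells.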

Mus musculus [2] = assay: Anti-seizure activity in CF1 mouse assessed as attenuation of psychomotor seizures at stimulus intensities of 44 mA at 400 mg/kg, ip measured at 0.25 to 4 hrs by 6 Hz limbic seizure test relative to control; type: functional
Procedure, shortened: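 Male CF-1 mice, n=8 per dose. 6 Hz, 3 s corneal stimulation at 32 or 44 mA. Compound given ip in miglyol840/DMSO (95%/5%). Time of peak effect found by testing at 0.25–4 h; dose-response run at that time. Protected if no stun, jaw/forelimb clonus, vibrissae twitching or Straub tail for ≥1 s. ED50 by Probit analysis.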

[3] = Toxicity in CF1 mouse assessed as induction of abdominal constriction measured during 1 hr observation period by writhing test; settings: in vivo
[4] = Toxicity in CF1 mouse assessed as induction of discolored urine; settings: in vivo
[5] = Toxicity in CF1 mouse assessed as induction of lethality measured after electric stimulation after 24 hrs at >500 mg/kg; type: organism-based; settings: in vivo
[6] = Toxicity in CF1 mouse assessed as induction of motor impairment during acute (1 hr) observation period up to 800 mg/kg by rotarod assay; type: organism-based; settings: in vivo
Procedure, shortened: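 Rotarod at 6 rpm on the same animals immediately before 6 Hz stimulation, 1 h after ip dosing. A mouse falling three times within one minute was scored impaired.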

Mus musculus [7] = assay: Anti-seizure activity in ip dosed CF1 mouse assessed as reduction in hindlimb tonic extension during seizure measured at 1 hr by MES test; type: functional
Procedure, shortened: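 Male CF-1 mice, n=8 per dose, dosed ip as 0.5% HPMC suspension, tested 1 h later. Corneal 60 Hz, 50 mA, 2 s shock after 0.5% tetracaine applied to eyes. Protection = absence of hindlimb tonic extension. ED50 from four dose levels.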

[8] = Drug level in CD1 mouse plasma at 400 mg/kg, ip after 1 hr by LC-MS/MS analysis; type: ADME, organism-based
Procedure, shortened: (§1)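 Male mice fasted overnight and given ip dose in 95% Miglyol 840/5% DMSO. Plasma precipitated 3:1 with acetonitrile plus internal standard. Brain homogenized 3:1 in PBS, then acetonitrile extraction. LC-MS/MS in MRM mode, standard curve 1 ng/mL–10 μg/mL. Ratio = mean tissue (ng/g) over mean plasma (ng/mL) concentration.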

[9] = Drug level in CD1 mouse plasma at 400 mg/kg, ip after 2 hrs by LC-MS/MS analysis; type: ADME, organism-based; procedure, shortened: as §1
[10] = Drug level in CD1 mouse plasma at 400 mg/kg, ip after 8 hrs by LC-MS/MS analysis; type: ADME, organism-based; procedure, shortened: as §1
[11] = Drug level in CD1 mouse brain at 400 mg/kg, ip after 1 hr by LC-MS/MS analysis; type: ADME, organism-based; settings: read-out: Drug uptake; procedure, shortened: as §1
[12] = Drug level in CD1 mouse brain at 400 mg/kg, ip after 2 hrs by LC-MS/MS analysis; type: ADME, organism-based; settings: read-out: Drug uptake; procedure, shortened: as §1
[13] = Drug level in CD1 mouse brain at 400 mg/kg, ip after 4 hrs by LC-MS/MS analysis; type: ADME, organism-based; settings: read-out: Drug uptake; procedure, shortened: as §1
[14] = Drug level in CD1 mouse brain at 400 mg/kg, ip after 8 hrs by LC-MS/MS analysis; type: ADME, organism-based; settings: read-out: Drug uptake; procedure, shortened: as §1
[15] = Ratio of drug level in brain to plasma in CD1 mouse at 400 mg/kg, ip after 1 hr by LC-MS/MS analysis; type: ADME, organism-based; settings: brain and plasma, read-out: BPR; procedure, shortened: as §1
[16] = Ratio of drug level in brain to plasma in CD1 mouse at 400 mg/kg, ip after 4 hrs by LC-MS/MS analysis; type: ADME, organism-based; settings: brain and plasma, read-out: BPR; procedure, shortened: as §1
[17] = AUClast in CD1 mouse at 20 mg/kg, ip measured after 0.083 to 24 hrs by LC-MS/MS analysis; type: ADME, organism-based; set-up: time lower 0.083 hr, dose 20 mg/kg, time upper 24 hr, route intraperitoneal; settings: in vivo
Procedure, shortened: (§2)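 Male CD-1 mice, 3 per route. Oral and ip at 20 mg/kg by gavage needle; iv at 5 mg/kg by tail vein. Vehicles were 20% DMA:40% PEG300:40% H2O for oral/iv and 5% DMSO:95% Neobee for ip. Blood sampled 0.083–24 h, plasma protein-precipitated with acetonitrile plus internal standard, LC-MS/MS (MRM). Non-compartmental analysis, linear trapezoidal AUC.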

[18] = Drug reactivity with 2-mercaptoethanol measured over 6 hrs; type: physicochemical
[19] = Cmax in CD1 mouse at 5 mg/kg, iv measured after 0.083 to 24 hrs by LC-MS/MS analysis; type: ADME, organism-based; set-up: dose 5 mg/kg, route intravenous; settings: in vivo; procedure, shortened: as §2
[20] = Cmax in CD1 mouse at 20 mg/kg, po measured after 0.083 to 24 hrs by LC-MS/MS analysis; type: ADME, organism-based; set-up: dose 20 mg/kg, route oral; settings: in vivo; procedure, shortened: as §2
[21] = AUClast in CD1 mouse at 5 mg/kg, iv measured after 0.083 to 24 hrs by LC-MS/MS analysis; type: ADME, organism-based; set-up: dose 5 mg/kg, time upper 24 hr, time lower 0.083 hr, route intravenous; settings: in vivo; procedure, shortened: as §2
[22] = AUClast in CD1 mouse at 20 mg/kg, po measured after 0.083 to 24 hrs by LC-MS/MS analysis; type: ADME, organism-based; set-up: time 0.083-24 hr, dose 20 mg/kg, route oral; settings: in vivo; procedure, shortened: as §2
[23] = Oral bio availability in CD1 mouse at 20 mg/kg measured after 0.083 to 24 hrs by LC-MS/MS analysis; type: ADME, organism-based; settings: in vivo; procedure, shortened: as §2
Cytochrome P450 1A2 = target: T1, Cytochrome P450 1A2 (Homo sapiens, UniProt P05177); assay: Inhibition of CYP1A2 in human liver microsomes using isoform-specific probe substrates incubated for 15 to 30 mins by LC-MS/MS analysis; type: ADME
T1 sequence (P05177 whole entry): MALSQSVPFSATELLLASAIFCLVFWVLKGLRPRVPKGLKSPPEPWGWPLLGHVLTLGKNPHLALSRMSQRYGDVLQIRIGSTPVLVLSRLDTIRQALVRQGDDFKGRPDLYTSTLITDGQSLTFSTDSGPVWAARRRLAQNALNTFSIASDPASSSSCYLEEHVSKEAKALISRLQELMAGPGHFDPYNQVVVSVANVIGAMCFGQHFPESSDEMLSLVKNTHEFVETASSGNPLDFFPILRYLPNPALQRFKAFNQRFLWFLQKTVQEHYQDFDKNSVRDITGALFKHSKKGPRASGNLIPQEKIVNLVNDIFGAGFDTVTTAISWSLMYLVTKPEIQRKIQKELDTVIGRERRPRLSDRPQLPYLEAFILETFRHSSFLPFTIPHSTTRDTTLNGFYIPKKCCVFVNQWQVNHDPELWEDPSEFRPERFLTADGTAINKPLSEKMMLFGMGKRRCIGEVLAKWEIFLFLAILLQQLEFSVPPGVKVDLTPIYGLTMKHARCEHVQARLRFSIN
Procedure, shortened: (§3)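 Pooled mixed-gender human liver microsomes 0.2 mg/mL in 100 mM potassium phosphate with 2 mM NADPH. Isoform-specific probe substrates near Km. Organic solvent ≤1% final. Incubated 37°C for 15–30 min, quenched with acetonitrile plus internal standard. Probe metabolites measured by LC-MS/MS; percent inhibition versus vehicle, IC50 by variable-slope sigmoid fit.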

Cytochrome P450 2C9 = Cytochrome P450 2C9 (Homo sapiens, UniProt P11712); assay: Inhibition of CYP2C9 in human liver microsomes using isoform-specific probe substrates incubated for 15 to 30 mins by LC-MS/MS analysis; type: ADME; procedure, shortened: as §3
Sequence of Cytochrome P450 2C9 (P11712 whole entry, canonical isoform): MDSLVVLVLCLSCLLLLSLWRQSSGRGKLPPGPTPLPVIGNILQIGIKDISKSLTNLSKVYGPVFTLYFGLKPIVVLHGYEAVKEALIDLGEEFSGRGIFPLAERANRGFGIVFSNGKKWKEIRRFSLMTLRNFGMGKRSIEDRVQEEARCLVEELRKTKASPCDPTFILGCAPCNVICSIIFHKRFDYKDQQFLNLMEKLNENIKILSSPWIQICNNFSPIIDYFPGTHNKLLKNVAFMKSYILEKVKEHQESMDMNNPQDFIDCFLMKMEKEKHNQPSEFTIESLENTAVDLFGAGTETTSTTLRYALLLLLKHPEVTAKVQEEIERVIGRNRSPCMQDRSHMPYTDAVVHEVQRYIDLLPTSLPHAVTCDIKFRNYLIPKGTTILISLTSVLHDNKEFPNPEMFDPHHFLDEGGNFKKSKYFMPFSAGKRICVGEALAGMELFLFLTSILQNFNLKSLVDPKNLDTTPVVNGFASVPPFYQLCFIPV

In the case of `CC(C)CCNC1=CC(=O)c2ccccc2C1=O`, the inhibition at 48 h, 50 µM [1] is reported as 17.8%, the Activity (Mus musculus [2]) is reported as 100% and the Activity [3] is reported as “Toxic”. For the same molecule, the Activity [4] was “Toxic”, the Activity [5] was “Toxic” and the Activity [6] was “Non-Toxic”. It also gave an ED50 (Mus musculus [7]) of 108 mg/kg, a concentration at 1 h [8] of 1690 ng/mL and a concentration at 2 h [9] of 2750 ng/mL. For the same molecule, the concentration at 8 h [10] was 3220 ng/mL, the concentration at 1 h [11] was 3940 ng/g and the concentration at 2 h [12] was 4930 ng/g. It also gave a concentration at 4 h [13] of 3760 ng/g, a concentration at 8 h [14] of 2630 ng/g and a Kp at 1 h [15] of 2.33. For the same molecule, the Kp at 4 h [16] was 1, the AUC(0-t) [17] was 1720 ng·h/mL and the Drug metabolism [18] was “Metabolite_Notdetected”. It also gave a Cmax [19] of 1910 ng/mL, a Cmax [20] of 1020 ng/mL and an AUC(0-t) [21] of 636 ng·h/mL. The AUC(0-t) [22] was 903 ng·h/mL, the F [23] was 35.9% and the IC50 (Cytochrome P450 1A2) was 5.57 µM. The IC50 (Cytochrome P450 2C9) was 29.3 µM.
